The results in this text go back to ChEMBL document CHEMBL1143665, “Novel acyclic enediynes inhibit Cyclin A and Cdc25C expression and induce apoptosis phenomenon to show potent antitumor proliferation” (2007).

One assay relates to SF-295. The assay is described as follows: Cytotoxicity against human SF295 cells. The class given is functional.
Assay [1] relates to K562. Put plainly: Cytotoxicity against human K562 cells. The format is functional.
The next assay concerns DU-145. The assay is described as follows: Cytotoxicity against human DU145 cells. The format is functional.
The subject of a further assay is HCT-15. The assay is described as follows: Cytotoxicity against human HCT15 cells. The class given is functional.
Another assay concerns LOX IMVI. Put plainly: Cytotoxicity against human LOX IMVI cells. The format is functional.
The next assay concerns OVCAR-3. Put plainly: Cytotoxicity against human OVCAR-3 cells. The format is functional.
The next assay has as its system MDA-MB-435. The assay is described as follows: Cytotoxicity against human MDA-MB-435 cells. The class given is functional.
Assay [2] concerns K562. The assay is described as follows: Cell cycle arrest in human K562 cells by accumulation at G0/G1 phase cell at 50 uM after 24 hrs relative to control. The class given is functional. Put shortly:
(§1)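 K-562 cells (RPMI 1640, 10% fetal calf serum, 37 °C, 5% CO2) exposed 24 h, pelleted, fixed in ice-cold 70% ethanol 30 min, RNase A (1 mg/ml) 37 °C 30 min, propidium iodide stain 30 min at room temperature in the dark; DNA content of 10,000 events by flow cytometry; phase and sub-G1 percentages compared with untreated control.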

Assay [3] has as its system K562. Put plainly: Cell cycle arrest in human K562 cells by accumulation at S phase cell at 50 uM after 24 hrs relative to control. The class given is functional. The method, boiled down:
as §1

For assay [4], the system named is K562. The assay is described as follows: Cell cycle arrest in human K562 cells by accumulation at G2/M phase cell at 50 uM after 24 hrs relative to control. The class given is functional. Put shortly: as §1
Assay [5] deals with K562. Put plainly: Induction of apoptosis in human K562 cells assessed as accumulation at subG1 phase at 50 uM after 24 hrs relative to control. The format is functional. Put shortly: as §1
For assay [6], the target named is T1, Caspase-3 (Homo sapiens) (UniProt P42574).
T1 sequence (whole entry): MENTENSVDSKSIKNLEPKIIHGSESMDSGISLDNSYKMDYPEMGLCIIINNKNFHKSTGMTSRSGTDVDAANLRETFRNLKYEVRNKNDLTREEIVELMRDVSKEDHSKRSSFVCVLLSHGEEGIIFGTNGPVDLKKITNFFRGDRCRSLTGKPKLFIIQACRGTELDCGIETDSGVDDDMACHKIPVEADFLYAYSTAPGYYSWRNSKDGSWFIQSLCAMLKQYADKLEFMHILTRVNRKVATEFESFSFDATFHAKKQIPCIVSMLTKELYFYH
The assay is described as follows: Increase in caspase 3 activation in human K562 cells at 50 uM relative to control. The class given is cell-based. The method, boiled down:
(§2)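 K-562 cells treated 24 h, washed, lysed in 50 mM Tris-HCl pH 7.4, 1 mM EDTA, 10 mM EGTA, spun 18,000g 3 min; lysate (50 µg protein) incubated with 100 µM caspase-specific colorimetric substrate at 37 °C for 1 h; cleavage read as absorbance at 405 nm, expressed as fold of control.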

The target of assay [7] is T1, Caspase-3 (Homo sapiens). Put plainly: Increase in caspase 3 activation in human K562 cells at 25 uM relative to control. The class given is cell-based. The method, boiled down:
as §2

Assay [8] has as its target Caspase-8 (Homo sapiens) (UniProt Q14790). The assay is described as follows: Increase in caspase 8 activation in human K562 cells at 25 uM relative to control. The format is cell-based. Put shortly: as §2
The target is the same in assay [9]. Put plainly: Increase in caspase 8 activation in human K562 cells at 50 uM relative to control. The class given is cell-based. The method, boiled down: as §2
The target of assay [10] is T2, Caspase-9 (Homo sapiens) (UniProt P55211).
T2 sequence (whole entry): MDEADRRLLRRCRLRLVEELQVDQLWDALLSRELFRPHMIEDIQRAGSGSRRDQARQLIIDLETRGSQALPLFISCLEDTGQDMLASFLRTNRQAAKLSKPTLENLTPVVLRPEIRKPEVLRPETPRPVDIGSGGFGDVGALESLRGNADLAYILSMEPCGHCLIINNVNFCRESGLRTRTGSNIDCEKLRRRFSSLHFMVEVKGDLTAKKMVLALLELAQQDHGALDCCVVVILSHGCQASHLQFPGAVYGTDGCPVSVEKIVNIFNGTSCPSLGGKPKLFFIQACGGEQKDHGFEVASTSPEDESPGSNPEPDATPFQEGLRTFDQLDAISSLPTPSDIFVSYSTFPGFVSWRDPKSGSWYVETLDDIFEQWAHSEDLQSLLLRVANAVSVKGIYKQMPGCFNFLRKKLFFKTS
Put plainly: Increase in caspase 9 activation in human K562 cells at 25 uM relative to control. The class given is cell-based. The method, boiled down: as §2

Assay [11] deals with T2, Caspase-9 (Homo sapiens). The assay is described as follows: Increase in caspase 9 activation in human K562 cells at 50 uM relative to control. The class given is cell-based. The method, boiled down:
as §2

Assay [12] has as its system K562. Put plainly: Induction of apoptosis in human K562 cells at 50 uM in presence of Z-DEVD-FMK. The class given is functional. Put shortly: (§3)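 K-562 cells preincubated 1 h with caspase-3 (Z-DEVD-FMK), -8 (Z-IETD-FMK) or -9 (Z-LEHD-FMK) inhibitor, then exposed 24 h; cells fixed in 70% ethanol, RNase A (500 U/ml) 37 °C 15 min, propidium iodide 50 µg/ml in PBS; sub-G1 fraction by flow cytometry.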

The test system of assay [13] is K562. The assay is described as follows: Induction of apoptosis in human K562 cells at 50 uM in presence of Z-IETD-FMK. The class given is functional. Put shortly:
as §3

Assay [14] relates to K562. Put plainly: Induction of apoptosis in human K562 cells at 50 uM in presence of Z-LEHD-FMK. The format is functional. The method, boiled down:
as §3

Chain of Caspase-8 (Homo sapiens) (Q14790 217-374 limits assumed): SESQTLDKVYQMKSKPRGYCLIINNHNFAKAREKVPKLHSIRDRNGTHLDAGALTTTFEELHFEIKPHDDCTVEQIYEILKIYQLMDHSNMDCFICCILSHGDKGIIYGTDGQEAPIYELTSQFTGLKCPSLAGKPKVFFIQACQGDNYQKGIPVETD
Chain of Caspase-8 (Homo sapiens) (Q14790 385-479 limits assumed): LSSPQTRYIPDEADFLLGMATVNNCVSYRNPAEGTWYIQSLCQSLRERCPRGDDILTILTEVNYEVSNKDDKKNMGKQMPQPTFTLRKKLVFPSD

By GI50 is commonly meant the concentration that inhibits growth by half. Read a high GI50 as lower sensitivity of the cells. For `OCCCCC#Cc1ccccc1C#Cc1ccc(O)cc1`, the GI50 with SF-295 amounted to 16.2 µM; in the assay on K562 [1], 20.4 µM; with DU-145, 16.8 µM; with HCT-15 it was 14.1 µM; with LOX IMVI it was 13.6 µM; with OVCAR-3, 14.8 µM. This compound also returned a GI50 in the assay with MDA-MB-435 of 16.1 µM. The Activity was determined as 25.6% with K562 [2]; 39.5% in the assay on K562 [3]; 34.9% with K562 [4]; 23.56% in the assay on K562 [5]; 17% with K562 [12]; 19% in the assay on K562 [13]. The Activity in the assay with K562 [14] stood at 42%. The Fold change was found to be 2.6 at Caspase-3 (Homo sapiens) [6]; 1.4 at Caspase-3 (Homo sapiens) [7]; 1.2 at Caspase-8 (Homo sapiens) [8]; 1.8 at Caspase-8 (Homo sapiens) [9]; 1.5 on Caspase-9 (Homo sapiens) [10]; 1.7 at Caspase-9 (Homo sapiens) [11].
